According to PubChem BioAssay:
Active and inactive are the calls of the source.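 The calls were made as follows, unless noted: active = inhibition at or above 50% at 10 µM; inactive = inhibition below 50%.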

What was measured:
[1] = inhibitors of TNFa-induced NFkB p65 translocation, primary screen, imaging, HUVEC, MLSMR starter and 10KST1 sets (AID 438;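 active = inhibition above 20% together with a positive visual image hit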;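 also: compound added about 3h40 before a 20 min TNFalpha stimulation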;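 as to inhibition: signal is the nuclear over cytoplasmic p65 intensity ratio per well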); conditions: HUVEC TNFa-induced p65 nuclear translocation; cell count: measured here: nuclei count (cytotoxicity indicator), at 2.08 µM; inhibition: at 2 µM, stronger effect = higher value, 0% TNFa-plus-vehicle, 100% no-TNFa wells
[2] = reduction of polyQ htt aggregates in cells – imaging, exon1htt(103Q)mCFP cells, high-content imaging, primary screen (AID 483;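 active = visual image review flags a hit and inhibition of aggregation exceeds 20%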;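 also: compound exposure lasted 3 days before fixation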;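 as to nuclei count: percent of the per-plate median nuclei count of sample wells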); conditions: exon1htt(103Q)mCFP cell line, aggregate imaging, at 2 µM; inhibition of aggregation: stronger effect = higher value; nuclei count: measured here: cell count, toxicity
[3] = endothelial E-selectin expression blockers – imaging, HUVEC, immunofluorescence, MLSMR starter and 10KST1 sets, primary screen (AID 487;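 active = visually confirmed hit in the image check and inhibition above 20%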;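 as to inhibition: signal is fraction of cell area covered by stained E-selectin grains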;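 as to nuclei count: 100% = median nuclei count of all wells on the same plate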); conditions: HUVEC TNFalpha-induced E-selectin immunofluorescence imaging, at 2 µM; inhibition: stronger effect = higher value; nuclei count: measured here: cell number, toxicity
[4] = molecular target: Voltage-gated potassium channel subunit beta-2 (Rattus norvegicus) (UniProt P62483); experiment: inhibitors of rat Kvbeta2 reductase activity – biochemical, NADPH fluorescence, primary screen (AID 622;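 active = fluorescence slope higher than the sample average by over 3 SD, cut at about -0.22 in these data, passing the limit was not always enough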;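 also: slope of raw intensity against log time taken from 70 to 1610 s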); conditions: recombinant KvBeta, 4-cyanobenzaldehyde reduction, at 10 µM, stronger effect = higher value
Voltage-gated potassium channel subunit beta-2 (Rattus norvegicus), sequence (P62483 whole entry, looked up): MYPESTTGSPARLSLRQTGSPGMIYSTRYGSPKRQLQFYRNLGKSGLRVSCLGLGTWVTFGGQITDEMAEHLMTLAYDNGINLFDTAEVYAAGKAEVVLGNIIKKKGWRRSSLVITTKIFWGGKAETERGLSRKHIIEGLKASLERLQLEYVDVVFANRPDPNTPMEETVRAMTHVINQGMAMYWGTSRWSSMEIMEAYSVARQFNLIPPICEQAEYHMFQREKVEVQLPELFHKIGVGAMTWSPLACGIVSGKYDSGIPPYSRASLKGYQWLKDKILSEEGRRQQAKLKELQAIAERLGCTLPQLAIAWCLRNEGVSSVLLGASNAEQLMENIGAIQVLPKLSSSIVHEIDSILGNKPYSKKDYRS

[5] = molecular target: Voltage-gated potassium channel subunit beta-2 (Rattus norvegicus) (UniProt P62483); experiment: enhancers of rat Kvbeta2 NADPH turnover – biochemical, NADPH fluorescence, primary screen (AID 623;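 active = NADPH fluorescence slope more negative than the mean of all samples by about 3 SD, 99.7% confidence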;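 also: fluorescence intensity change per second fitted from 20 to 320 s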); conditions: Recombinant KvBeta, NADPH fluorescence decrease slope, 10 min; at 10 µM; stronger effect = lower value
[6] = molecular target: Muscarinic acetylcholine receptor M4 (Homo sapiens) (UniProt P08173); experiment: M4-linked GIRK flux change, two-sided – cell-based, HEK293 M4/GIRK, thallium flux, BTC-AM, M4 allosteric agonist project, primary screen (AID 625;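 active = fluorescence slope after compound addition differing from the mean of all tested samples at 99.7% confidence, mostly higher but some lower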;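 also: thallium influx through GIRK channels coupled to M4 in HEK293 cells with BTC-AM dye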); conditions: at 10 µM, actives lie on both sides
Muscarinic acetylcholine receptor M4 (Homo sapiens), sequence (P08173 whole entry, looked up): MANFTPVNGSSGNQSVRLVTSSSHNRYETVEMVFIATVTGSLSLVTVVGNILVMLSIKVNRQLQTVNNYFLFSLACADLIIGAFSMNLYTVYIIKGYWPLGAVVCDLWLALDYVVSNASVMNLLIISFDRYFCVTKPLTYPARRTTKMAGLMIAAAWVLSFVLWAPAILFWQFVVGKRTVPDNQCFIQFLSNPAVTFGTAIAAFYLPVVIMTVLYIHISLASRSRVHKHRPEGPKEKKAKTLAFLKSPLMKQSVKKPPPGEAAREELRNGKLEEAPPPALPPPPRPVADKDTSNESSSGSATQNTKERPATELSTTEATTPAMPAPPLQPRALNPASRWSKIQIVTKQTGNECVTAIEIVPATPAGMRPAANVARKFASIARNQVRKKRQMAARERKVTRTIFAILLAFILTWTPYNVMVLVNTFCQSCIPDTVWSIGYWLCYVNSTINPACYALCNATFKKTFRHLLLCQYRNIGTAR
Outline: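 System: HEK293 cells with M4 receptor and GIRK channels | Incubation: Cells overnight at 37 °C, BTC-AM loading 1 h, reads 2 min total | Technique: Kinetic BTC-AM fluorescence sampled at 1 Hz, 10 s pre-addition baseline | Measure: Post-addition slope, 15–24 s, of baseline-normalized fluorescence | Control set: Carbachol positive, DMSO negative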

[7] = blockers of RIG-like receptor reporter activation – cell-based, Sendai virus stimulus, luciferase, 10K MLSCN set, TLR/RLR signaling modifier project, primary screen (AID 602276); conditions: HEK293 RL24 IRF3 luciferase reporter, at 10 µM, stronger effect = higher value;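 also: firefly luciferase from ISG56 promoter only with Renilla not read in this screen; 0% = Sendai virus plus DMSO and 100% = medium plus DMSO without virus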
[8] = TLR3 IRF3 reporter activation blockers – cell-based, poly I:C stimulus, luciferase, 10K MLSCN set, primary screen (AID 602277;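 active = inhibition of the reporter signal at or above 50%; inactive = inhibition below 50%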); conditions: HEK293-TLR3 RL24 IRF3 luciferase reporter, at 10 µM, stronger effect = higher value

| Compound | cell count [1] | inhibition [1] | inhibition of aggregation [2] | nuclei count [2] [%] | inhibition [3] | nuclei count [3] [%] | fluorescence slope [4] | NADPH fluorescence slope [5] | fluorescence slope [6] | inhibition [7] | inhibition [8] |
| --- | --- | --- | --- | --- | --- | --- | --- | --- | --- | --- | --- |
| COc1ccc2oc(C)c(C(=O)Cn3ccnc3)c2c1 | 488 | -7.3% (inactive) | 22.7% (inactive) | 54.3 | -16% (inactive) | 108 | -0.578 (inactive) | -1.5e-05 (inactive) | 0.00618 (inactive) | -26.4% (inactive) | -28.5% (inactive) |
| Cc1nc2ccccn2c1/C(O)=C1\C(=O)C(=O)N(CCN2CCOCC2)C1c1cccs1 (stereo not drawn) | 318 | 0.2% (inactive) | 0.3% (inactive) | 99.6 | -41.3% (inactive) | 116 | -0.301 (inactive) | -1.7e-05 (inactive) | 0.00659 (inactive) | -0.701% (inactive) | 7.4% (inactive) |
| Cc1nc(N2CCOCC2)[nH]c(=O)c1CCC(C)C | 417 | -3.4% (inactive) | 6.3% (inactive) | 107 | 28.7% (inactive) | 57.6 | -0.4 (inactive) | 2.6e-05 (inactive) | 0.0057 (inactive) | 15.6% (inactive) | 21.2% (inactive) |
| Cc1ccc(CNC(=O)C2CCCN(S(=O)(=O)c3cccnc3)C2)cc1 (stereo not drawn) | 313 | -3.9% (inactive) | -2.8% (inactive) | 89.2 | -250% (inactive) | 88.5 | -0.573 (inactive) | 2.7e-05 (inactive) | 0.00508 (inactive) | -3.78% (inactive) | -7.01% (inactive) |
| COc1ccc(CCNC(=O)c2cc(-c3cc(C)c(C)cc3O)n[nH]2)cc1OC | 434 | 2.8% (inactive) | 8.6% (inactive) | 88.9 | -83.7% (inactive) | 145 | -0.444 (inactive) | -0.000364 (inactive) | 0.00555 (inactive) | 9.16% (inactive) | 9.05% (inactive) |
| CCN1C(=O)N(CC)C2C1N(C(C)=O)C(=O)N2C(C)=O (stereo not drawn) | 373 | 3.7% (inactive) | 0.2% (inactive) | 115 | -9.3% (inactive) | 117 | -0.579 (inactive) | -6.5e-05 (inactive) | 0.0074 (inactive) | 13.4% (inactive) | 16.9% (inactive) |
| COc1ccc2c(c1OC)C(=O)OC2Nn1cncn1 (stereo not drawn) | 334 | -9.5% (inactive) | -11.1% (inactive) | 113 | 1.1% (inactive) | 108 | -0.565 (inactive) | 1.7e-05 (inactive) | 0.00408 (inactive) | 15.9% (inactive) | 22.6% (inactive) |
| Cc1cc(C)nc(N2CCCC(C(=O)Nc3ccc4c(c3)OCO4)C2)n1 (stereo not drawn) | 563 | -19.4% (inactive) | 15.3% (inactive) | 71.5 | 7.1% (inactive) | 95.8 | -0.279 (inactive) | 4.9e-06 (inactive) | 0.0054 (inactive) | -3.52% (inactive) | -3.39% (inactive) |
| COc1ccc(CCNS(=O)(=O)c2ccc(C(=O)NCc3ccco3)cc2)cc1OC | 355 | -13.1% (inactive) | 7.4% (inactive) | 94.7 | -35.9% (inactive) | 66.4 | -0.579 (inactive) | 2.6e-05 (inactive) | 0.00625 (inactive) | -8.15% (inactive) | -15.3% (inactive) |
| Cc1ccc(-c2nnc3ccc(SCC(=O)NCc4ccco4)nn23)cc1 | 421 | 0.7% (inactive) | 0.7% (inactive) | 117 | 17.1% (inactive) | 99.7 | -0.234 (inactive) | -7.9e-06 (inactive) | 0.00584 (inactive) | 4.93% (inactive) | 7.2% (inactive) |
| CCNC(=O)Cn1cnc2c1c(=O)n(C)c(=O)n2C | 315 | -12.5% (inactive) | 4.3% (inactive) | 113 | 7.8% (inactive) | 106 | -0.617 (inactive) | 7.5e-06 (inactive) | 0.00466 (inactive) | 12.1% (inactive) | 14.3% (inactive) |
| CCn1c2ccccc2c2cc(NC(=O)CSc3nnc(C4CC4)n3Cc3ccco3)ccc21 | 488 | 6.3% (inactive) | 2.5% (inactive) | 94.6 | 36.4% (inactive) | 94.6 | -0.461 (inactive) | 2.1e-05 (inactive) | 0.00526 (inactive) | 12.7% (inactive) | 17.6% (inactive) |
| CCc1c(C)nc(N)n2c(SCC(=O)N3CCCc4ccccc43)nnc12 | 503 | 14.6% (inactive) | -13.3% (inactive) | 123 | -251% (inactive) | 147 | -0.454 (inactive) | -6.5e-05 (inactive) | 0.00455 (inactive) | 20.9% (inactive) | 31.4% (inactive) |
| Cc1ccc(CCNC(=O)C2CCN(S(=O)(=O)c3cccc4nsnc34)CC2)cc1 | 644 | 5.2% (inactive) | -9.1% (inactive) | 96.4 | -129% (inactive) | 158 | -0.461 (inactive) | 0.000103 (inactive) | 0.00736 (inactive) | 0.47% (inactive) | -16.3% (inactive) |
| COc1cccc(Oc2ccc(N)cn2)c1 | 392 | -4.4% (inactive) | -4.1% (inactive) | 100 | -126% (inactive) | 114 | -0.537 (inactive) | -0.000148 (inactive) | 0.0033 (inactive) | -7.7% (inactive) | 1.94% (inactive) |
| CCc1cccc2c(=O)c(C(=O)NCCN3CCOCC3)c[nH]c12 | 584 | 8.2% (inactive) | -3.6% (inactive) | 110 | 27.3% (inactive) | 91.2 | -0.558 (inactive) | -5.3e-05 (inactive) | 0.00469 (inactive) | 1.65% (inactive) | 18.5% (inactive) |
| c1ccc(Cn2nnnc2C(c2ccccn2)N2CCOCC2)cc1 (stereo not drawn) | 485 | 2.1% (inactive) | -13% (inactive) | 81.4 | -85.1% (inactive) | 116 | -0.577 (inactive) | -4.9e-05 (inactive) | 0.00747 (inactive) | -6.48% (inactive) | 2.75% (inactive) |
| Clc1ccc(SCCn2ccnc2)cc1 | 481 | 10.1% (inactive) | -7.9% (inactive) | 104 | -245% (inactive) | 137 | -0.325 (inactive) | -2.6e-05 (inactive) | 0.00636 (inactive) | 2.29% (inactive) | 5.02% (inactive) |
| CSc1cccc(NC(=O)C2CCN(S(C)(=O)=O)CC2)c1 | 248 | 3.5% (inactive) | 16.4% (inactive) | 80.7 | -296% (inactive) | 120 | -0.438 (inactive) | 3.2e-05 (inactive) | 0.00544 (inactive) | 13.5% (inactive) | 13.6% (inactive) |
| CCOc1cc(C2C(C#N)=C(N)OC(C)=C2C(C)=O)cc(Br)c1O (stereo not drawn) | 235 | 11% (inactive) | -9.7% (inactive) | 95.5 | -29.3% (inactive) | 97.7 | -0.252 (inactive) | -2.9e-05 (inactive) | 0.00684 (inactive) | 12.3% (inactive) | 20.1% (inactive) |
| Brc1ccc(-c2cn3cccnc3n2)cc1 | 514 | 3.4% (inactive) | -8.8% (inactive) | 121 | -4.5% (inactive) | 110 | -0.138 (active) | 7.5e-06 (inactive) | 0.00424 (inactive) | -47.6% (inactive) | -89.9% (inactive) |
| O=S(=O)(c1ccc(OCC(O)CN2CCc3ccccc3C2)cc1)N1CCOCC1 (stereo not drawn) | 749 | 1.6% (inactive) | 6.1% (inactive) | 114 | -51.2% (inactive) | 132 | -0.549 (inactive) | 1.9e-05 (inactive) | 0.00569 (inactive) | 15.9% (inactive) | 26.7% (inactive) |
| O=C(COc1nnnc2ccccc12)N1CCCc2ccccc21 | 327 | 0.2% (inactive) | -10.1% (inactive) | 106 | -50.4% (inactive) | 130 | -0.43 (inactive) | -7.5e-05 (inactive) | 0.00597 (inactive) | 8.08% (inactive) | 16.5% (inactive) |
| O=C(NC1CC2CCC1C2)c1ccc(CN2CCOCC2)cc1 (stereo not drawn) | 362 | 6.1% (inactive) | 4.3% (inactive) | 91.8 | -7.2% (inactive) | 99.5 | -0.466 (inactive) | -5.1e-05 (inactive) | 0.0046 (inactive) | -25.1% (inactive) | -53.4% (inactive) |
| CCSc1nc(C)nc2c1oc1ccccc12 | 407 | 1.9% (inactive) | 2.4% (inactive) | 96.3 | -45.2% (inactive) | 106 | -0.423 (inactive) | -7.5e-05 (inactive) | 0.00861 (inactive) | -4.86% (inactive) | -3.79% (inactive) |
| CC(C)(C)Nc1nc(OCC(F)(F)F)nc(OCC(F)(F)F)n1 | 448 | 11.9% (inactive) | -14.2% (inactive) | 103 | -0.8% (inactive) | 114 | -0.424 (inactive) | -0.000395 (inactive) | 0.00457 (inactive) | 7.39% (inactive) | 8.5% (inactive) |
| C/C(=N\O)c1ccc2c3c([nH]c2c1)CCCC3 | 364 | -1.9% (inactive) | 6.7% (inactive) | 87.1 | -78.7% (inactive) | 96.4 | -0.532 (inactive) | -3.8e-05 (inactive) | 0.006 (inactive) | -28% (inactive) | -111% (inactive) |
| CCOc1ccc(C(=O)N2CCC(C(=O)c3ccc4c(c3)OCCO4)CC2)cc1 | 511 | -4.3% (inactive) | 6% (inactive) | 91.2 | -99.7% (inactive) | 116 | -0.511 (inactive) | -0.000103 (inactive) | 0.00391 (inactive) | 10.8% (inactive) | 2.96% (inactive) |
